Efflux pump inh – antifungal efflux pump inhibition, Nile Red retention | S. cerevisiae Candida pump triplex | inhibition, % at 10 µM | hit rate 0.44% among 330,000 | AID 485275;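 active = plate passing quality check with inhibition over a set limit, or well fluorescence over plate mean plus 4 SD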;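 note: Nile Red retained in pooled yeast measured as flow cytometry median fluorescence; 0% = buffer negative control and 100% = Enniatin B positive control; higher means more Nile Red kept so more efflux inhibition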
ABCB1 block – human ABCB1 inhibition, ABCG2 as counter-screen; P08183; CCRF-Adr cells, JC-1 efflux, flow cytometry; inhibition, % at 6.6 µM; hit rate 0.067% among 190,000; AID 1326; in the data active = inhibition above about 40%;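 note: 0% = vehicle and 100% = reference inhibitor; higher value means more JC-1 retained so stronger ABCB1 efflux block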
ABCG2 block – blocks JC-1 efflux by human ABCG2 transporter; IgMXP3 cells, flow cytometry; inhibition, % at 6.6 µM; hit rate 0.1% among 190,000;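 active = inhibition above 80%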;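 note: 0% = DMSO and 100% = nicardipine control wells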
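Assay system – ABCG2 IgMXP3 and barcoded ABCB1 CCRF-Adr cell mix · Input – 3 million cells/mL in well · Reagent – JC-1 fluorescent substrate · Compound – single test compound dose, 6.6 µM final · Timing – 10 min exposure at 25 °C with rotation, no wash · Detection – flow cytometry of retained JC-1 fluorescence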
MEKK2mut PB1 HTS – signal of MEK5 binding to mutant human MEKK2 PB1 domain. bead flow cytometry, Alexa488-MEK5 binding to MEKK2 mutant. percent response, % at 10 µM. hit rate 0.35% among 290,000. AID 1530; in the data active = percent response above about 24%, passing the limit was not always enough
MEKK2 WT-MEK5 – raises or lowers MEK5 binding to wildtype human MEKK2 PB1 domain; Q9Y2U5; bead flow cytometry, Alexa488-MEK5 binding to MEKK2 WT; actives lie on both sides; binding response (% of control), % at 10 µM; hit rate 1.1% among 290,000; AID 1531; in the data active = binding response below about 67% or above about 130%
MEKK3 PB1 HTS – raises or lowers MEK5 binding to the human MEKK3 PB1 domain. binding response (% of control), % at 10 µM. hit rate 1.4% among 290,000. Q99759. AID 1529. bead-based flow cytometry, Alexa488-MEK5 binding to MEKK3; actives lie on both sides; 0 = blocked by unlabeled MEK5, 100 = vehicle;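 active = binding response more than 3 SD above or below the average of its plate-row segment, actives on both sides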;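 note: Alexa488 bead fluorescence after subtracting the streptavidin-only scavenger bead signal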
Target sequence (Q99759 whole entry, looked up, the tested form may be a part): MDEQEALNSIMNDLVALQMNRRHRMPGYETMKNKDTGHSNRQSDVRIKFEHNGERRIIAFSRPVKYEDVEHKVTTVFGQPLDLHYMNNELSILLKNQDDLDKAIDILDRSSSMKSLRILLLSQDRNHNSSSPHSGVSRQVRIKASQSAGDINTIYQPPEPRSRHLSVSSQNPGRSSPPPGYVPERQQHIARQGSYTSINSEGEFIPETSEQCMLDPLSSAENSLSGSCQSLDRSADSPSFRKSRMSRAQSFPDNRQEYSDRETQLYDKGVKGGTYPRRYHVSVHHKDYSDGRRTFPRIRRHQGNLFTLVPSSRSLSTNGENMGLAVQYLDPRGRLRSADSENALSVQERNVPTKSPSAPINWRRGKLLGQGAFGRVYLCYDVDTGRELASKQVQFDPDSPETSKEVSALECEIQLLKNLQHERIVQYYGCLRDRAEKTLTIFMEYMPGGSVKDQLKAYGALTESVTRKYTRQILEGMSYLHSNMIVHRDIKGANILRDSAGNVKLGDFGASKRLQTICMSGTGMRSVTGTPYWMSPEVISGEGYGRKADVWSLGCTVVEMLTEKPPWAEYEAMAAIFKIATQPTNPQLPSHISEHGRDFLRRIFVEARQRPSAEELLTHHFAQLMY
MEKK2wt confirm – raises or lowers MEK5 binding to wildtype human MEKK2, retest | AID 1892 | bead flow cytometry, Alexa488-MEK5 binding to MEKK2 WT; actives lie on both sides | shares compounds with MEKK3 PB1 HTS | binding response (% of control), % at 10 µM | hit rate 2.4% among 5,900; in the data active = binding response below about 16% or above about 210%; inactive = in between
MEKK2mut confirm – signal of MEK5 binding to mutant human MEKK2, retest; shares compounds with MEKK3 PB1 HTS; percent response, % at 10 µM; bead flow cytometry, Alexa488-MEK5 binding to MEKK2 mutant; AID 1893; hit rate 2% among 5,900; in the data active = percent response mostly above about 71%, no sharp cut-off; inactive = mostly below about 38%;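 note: higher means compound restores mutant binding toward wildtype level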
MEKK3 confirm – MEKK3-MEK5 PB1 inhibition, single concentration confirmation. shares compounds with MEKK3 PB1 HTS. hit rate 1.8% among 5,900. bead flow cytometry, Alexa488-MEK5 binding to MEKK3; active compounds read low. binding response (% of control), % at 10 µM. AID 1894;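 active = binding response below 72% of control, or above a set upper limit, though filed actives all read lower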;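 note: 100% = DMSO only wells and 0% = binding blocked by excess unlabeled MEK5; lower values mean stronger disruption of MEK5 binding to MEKK3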
Active calls of the source: *; · = no result shown; [ ] = another dose, or the depositor's remark. Hits are enriched below; roughly 2.5% of the tested compounds scored in any of these assays.

SMILES	Efflux pump inh	ABCB1 block	ABCG2 block	MEKK2mut PB1 HTS	MEKK2 WT-MEK5	MEKK3 PB1 HTS	MEKK2wt confirm	MEKK2mut confirm	MEKK3 confirm
Cc1cc(N2CCCCC2)ccc1C=C1C(=O)N(C)C(=S)N(C)C1=O	0	-1	-3	-2	29*[inhibitor]	90	87	-5	88
CCCCC(=O)N/N=C/c1c(O)n(CC)c(=S)[nH]c1=O	0	0	-2	-1	1.0*[inhibitor]	2.0*[inhibitor]	100	-1	103
C=CCN1CC[C@]23c4c5ccc(O)c4OC2C(O)C=CC3[C@H]1C5 (some centres not stated)	0	·	·	·	·	·	·	·	·
C=CC1CN2CCC1CC2C(OC(C)=O)c1ccnc2ccc(OC)cc12 (configuration not stated)	0	·	·	0	102	98	·	·	·
Cc1cc(C=C2C(=O)NC(=S)NC2=O)c(C)n1C1CCCC1	0	1	8	-3	99	106	·	·	·
CCOC(=O)c1c(-n2c(C)cc(/C=C3\C(=O)NC(=O)N(C)C3=O)c2C)sc2c1CCCC2	0	2	2	0	96	111	·	·	·
O=P(Nc1ccccc1)(Nc1ccccc1)Oc1cccc(Cl)c1	0	1	4	3	102	104	·	·	·
Cc1ccccc1NP(=O)(Oc1ccccc1F)Oc1ccccc1F	-1	1	-2	-1	96	118	·	·	·
CCC(=NCc1cccnc1)c1c(O)n(-c2ccccc2C)c(=O)[nH]c1=O	0	·	·	-9	102	95	·	·	·
N#Cc1c(Cl)nc(Cl)c2c1CCN(Cc1ccccc1)C2	0	0	3	2	114	183*	104	3	99
CNCC(O)c1cc(OCc2ccccc2)c(OCc2ccccc2)cc1F (configuration not stated)	0	·	·	17	138*	103	125	12	104
Cc1cccc(OP(N)(=O)Oc2cccc(C)c2)c1	0	·	·	29	120	132*	92	-12	97
OCCNCCc1c[nH]c2ccc(OCc3ccccc3)cc12	0	·	·	31*	164*	109	167	30	108
CC[n+]1c(SC)ccc2cc(OC)ccc21	-7	1	4	1	108	175*	107	5	103
C=CCn1c(O)c(C(C)=Nc2ccc(C(=O)O)cc2)c(=O)[nH]c1=O	0	·	·	5	99	97	·	·	·
Cc1cc(C=C2C(=O)N(C)C(=S)N(C)C2=O)c(C)n1C1CCCCC1	0	0	7	-21	72*[inhibitor]	95	82	-9	99
Clc1cccc(CNCCc2c[nH]c3ccccc23)c1	0	·	·	19	120	104	·	·	·
CCOc1cc2c(cc1OCC)-n1cccc1C(c1ccc(C(C)C)cc1)NC2 (configuration not stated)	0	·	·	20	141*	103	145	22	107
CN1/C(=C\C=Nc2ccccc2)C(C)(C)c2ccccc21	0	3	10	1	0.0*[inhibitor]	80	104	4	100
O=c1[nH]c2ccccc2n1C1CCN(CCCC(c2ccc(F)cc2)c2ccc(F)cc2)CC1	0	1	0	31*	146*	83	195	66	109
O=c1c2ccccc2nc(-c2ccccc2)n1-c1ccccc1	0	·	·	-1	98	98	·	·	·

Source: PubChem BioAssay (NMMLSC)
